Measured values reported in ChEMBL document CHEMBL2375315, “Alkaloids from the deep-sea-derived fungus Aspergillus westerdijkiae DFFSCS013” (J Nat Prod, 2013).

Tests used:
Assay type in all cases: functional, cell-based
[1] = system: K562; test: Cytotoxicity against human K562 cells by MTT assay
Summary of the method: (§1)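 Human tumour lines (erythroid leukemic K562, promyelocytic leukemia HL-60, breast adenocarcinoma MCF-7, lung carcinoma A549) exposed to compounds; viability read by MTT method, following a previously published protocol; IC50 values derived.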

[2] = system: MCF7; test: Cytotoxicity against human MCF7 cells by MTT assay; summary of the method: as §1
[3] = system: HL-60; test: Cytotoxicity against human HL60 cells by MTT assay; summary of the method: as §1
[4] = system: A549; test: Cytotoxicity against human A549 cells by MTT assay; summary of the method: as §1

| SMILES | IC50 [1] | IC50 [2] | IC50 [3] | IC50 [4] |
| --- | --- | --- | --- | --- |
| CC1(C)C=Cc2c3c(cc(Cl)c2O1)[C@@]1(C(=O)N3)[C@H](O)[C@@]23NC(=O)[C@]4(CCCN4C2=O)C[C@H]3C1(C)C | 44 µM | > 10 µM | > 10 µM | > 10 µM |
| O=C1NCc2nc3c(O)cccc3c(=O)n2-c2ccccc21 | > 10 µM | > 10 µM | > 10 µM | > 10 µM |
| C[C@H]1NC(=O)c2ccccc2-n2c1nc1ccccc1c2=O | > 10 µM | > 10 µM | > 10 µM | > 10 µM |
| C[C@@H]1NC(=O)c2ccccc2-n2c1nc1c(c2=O)C=CC=CO1 | > 10 µM | > 10 µM | > 10 µM | > 10 µM |
| CC1(C)C=Cc2c(ccc3c2NC(=O)[C@@]32[C@H](O)[C@@]34NC(=O)[C@]5(CCCN5C3=O)C[C@H]4C2(C)C)O1 [SCLEROTIAMIDE] | 26 µM | > 10 µM | 45 µM | > 10 µM |
| CC(C)CC(=O)OC(/C(=N/O)C(N)=O)C(C)C (configuration not stated) | > 10 µM | > 10 µM | > 10 µM | > 10 µM |
| C[C@@H]1NC(=O)c2ccccc2-n2c1nc1c(O)cccc1c2=O | > 10 µM | > 10 µM | > 10 µM | > 10 µM |
| CC1(C)C=Cc2c(ccc3c2NC(=O)[C@@]32[C@@H](O)[C@@]34NC(=O)[C@]5(CCCN5C3=O)C[C@H]4C2(C)C)O1 | 53 µM | > 10 µM | > 10 µM | > 10 µM |
